# PAFAH1B3 FP inh: PAFAH1B3 enzyme inhibitors, primary screen, biochemical, fluorescence polarization, human; Platelet-activating factor acetylhydrolase IB subunit alpha1 (Homo sapiens), Q15102; recombinant PAFAH1B3, FP-rhodamine probe; inhibition, % at 3.39 µM; actives 0.28% (n = 340,000);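 active = inhibition above the screen-wide average of all tested compounds plus 3 SD, cut at about 25% in these data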;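 note: 0% = enzyme with DMSO only and 100% = wells lacking PAFAH1B3 protein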
# pPAFAH inh: pPAFAH enzyme inhibitors, primary screen, biochemical, fluorescence polarization, human; Platelet-activating factor acetylhydrolase (Homo sapiens), Q13093; recombinant pPAFAH, FP-rhodamine probe fluorescence polarization; actives 1.5% (n = 330,000); inhibition, % at 3.39 µM;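 active = inhibition above the mean inhibition across the screen plus 3 SD, cut at about 25% in these data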;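 note: inhibitors block binding of the rhodamine activity-based probe so polarization drops; 0% = enzyme with DMSO and 100% = wells lacking pPAFAH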
# mABHD4 FP: ABHD4 inhibitors, primary screen, biochemical, fluorescence polarization, mouse. (Lyso)-N-acylphosphatidylethanolamine lipase (Mus musculus), Q8VD66. purified mABHD4, FP-Rh probe fluorescence polarization. inhibition, % at 8.92 µM. actives 0.54% (n = 370,000). AID 720543, 2013;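 active = inhibition exceeding the mean over every tested compound plus 3 SD, cut at about 30% in these data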;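 note: 0% = plate median of compound wells and 100% = S159A mutant with DMSO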
#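 Assay system: Wild-type mouse ABHD4 protein | Medium: HEPES pH 7.0 buffer, 150 mM NaCl, 0.01% Pluronic F-127 | Incubation: Enzyme–compound pre-incubation 45 min, then probe 60 min, both 25 °C | Technique: Fluorescence polarization with parallel and perpendicular emission, 525/598 nm | Evaluation: % inhibition of FP-Rh probe binding versus controls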
# HTRA1 inhibitor: HTRA1 serine protease inhibitors, primary screen, biochemical, fluorescence polarization, HTS. Q92743. recombinant HTRA1, FP-rhodamine activity-based probe. inhibition, % at 5.96 µM. actives 0.5% (n = 340,000). AID 504803, 2011; in the data active = inhibition above about 36%;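 note: 0% = enzyme with DMSO and 100% = wells lacking enzyme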
# Target sequence (Q92743 whole entry, looked up): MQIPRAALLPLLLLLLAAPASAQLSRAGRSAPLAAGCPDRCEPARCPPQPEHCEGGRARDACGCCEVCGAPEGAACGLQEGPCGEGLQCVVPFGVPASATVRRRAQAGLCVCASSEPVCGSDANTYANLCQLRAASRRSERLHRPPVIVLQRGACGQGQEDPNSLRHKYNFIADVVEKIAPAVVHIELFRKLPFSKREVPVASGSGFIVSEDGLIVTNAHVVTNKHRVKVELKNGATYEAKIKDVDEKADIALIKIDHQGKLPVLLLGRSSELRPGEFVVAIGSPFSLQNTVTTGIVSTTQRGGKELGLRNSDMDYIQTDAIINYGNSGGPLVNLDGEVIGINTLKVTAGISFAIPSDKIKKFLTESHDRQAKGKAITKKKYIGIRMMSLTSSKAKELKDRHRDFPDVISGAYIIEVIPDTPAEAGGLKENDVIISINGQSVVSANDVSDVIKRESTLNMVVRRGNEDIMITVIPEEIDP
# PAFAH1B2 inh: PAFAH1B2 enzyme inhibitors, primary screen, biochemical, fluorescence polarization, human; Platelet-activating factor acetylhydrolase IB subunit alpha2 (Homo sapiens), P68402; recombinant PAFAH1B2, FP-rhodamine activity probe; inhibition, % at 3.39 µM; actives 1.2% (n = 340,000); AID 492953, 2010;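 active = inhibition above the mean of all tested compounds plus 3 SD, cut at about 24% in these data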;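 note: 0% = enzyme with DMSO and 100% = wells lacking PAFAH1B2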
# PAFAH2 inh: PAFAH2 enzyme inhibitors, primary screen, biochemical, fluorescence polarization, human. Platelet-activating factor acetylhydrolase 2, cytoplasmic (Homo sapiens), Q99487. recombinant PAFAH2, FP-rhodamine activity probe. inhibition, % at 3.39 µM. actives 0.99% (n = 340,000);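 active = inhibition above the mean over all tested compounds plus 3 SD, cut at about 30% in these data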;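 note: inhibitors block probe labeling of enzyme so polarization drops; 0% = enzyme with DMSO and 100% = wells lacking PAFAH2 protein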
# Active calls of the source: *; . = no result shown. A selection: hits, their analogues and other compounds. The true share with any hit is near 2.8%.
SMILES,PAFAH1B3 FP inh,pPAFAH inh,mABHD4 FP,HTRA1 inhibitor,PAFAH1B2 inh,PAFAH2 inh
Cc1cc(C)c(OCC(=O)OCC(=O)NC2CCC(C)CC2)c(C)c1 (stereo not drawn),3.4,26.1*,-2.6,-2.8,5.5,-2.7
COc1cc([N+](=O)[O-])cc(/C=C2/SC(=S)N(Cc3ccccc3)C2=O)c1O,-90.9,-6.9,-157.2,-80.1,-98.9,-61.2
Cc1ccc2nc(Cl)c(/C=N/Nc3ccc(C(=O)O)cc3)cc2c1,10.2,30.1*,21.3,-14.8,3.9,-4.0
O=C(Nc1cccc(C(F)(F)F)c1)Oc1ccc(Cl)c2cccnc12,10.0,-13.6,-34.6,45.8*,6.1,1.1
Cc1ccc(-n2c(SCC(=O)Nc3ccc4cn[nH]c4c3)nnc2-c2ccccc2)cc1,.,.,-101.0,.,.,.
CN(C)S(=O)(=O)c1cccc(C(=O)N/N=C\c2ccccc2[N+](=O)[O-])c1,.,.,8.7,.,.,.
Cc1ccc(NC(=O)COC(=O)Cn2cnc3ccccc32)cc1S(=O)(=O)N(C)C,5.7,2.2,0.4,0.9,5.9,6.7
COc1ccc(O)c(C(=O)c2cc(SCC(=O)O)c3nc4sc5c(c4c(=O)n3c2)CCCC5)c1,14.8,28.1*,-22.4,-21.5,0.7,-5.0
COc1ccc(NC(=O)CSc2nnc(-c3ccco3)c(-c3ccco3)n2)cc1OC,8.0,10.0,15.7,-3.8,-1.0,11.3
Cc1ccc(C)c(OCCC(=O)OCC(=O)NNC(=O)c2ccccc2)c1,3.1,31.1*,3.0,-3.1,1.6,-0.5
CCOc1ccc(N=Cc2ccc([N+](=O)[O-])cc2)c(O)c1,.,.,35.4*,31.4,.,.
Cc1ccc(C(=O)N/N=C/c2ccc(-c3ccc(Br)cc3[N+](=O)[O-])o2)o1,3.5,26.4*,15.4,10.4,7.1,8.8
CC(=O)N(\C=C/C=C/C=C1\Sc2ccccc2C1=O)c1ccccc1,-77.8,29.7*,-2.4,33.8,-43.1,-92.7
CCN(CC)C(=O)[C@H]1CC(CC(=O)NC/C=C(\C)CCC=C(C)C)C(=O)N2CCc3c([nH]c4ccccc34)[C@]12C (stereo partly drawn),10.0,27.5*,0.5,-2.5,4.3,-3.0
COCCCN1C(=O)[C@H](CC(=O)NCC23CC4CC(CC(C4)C2)C3)[C@]2(C(=O)OC)CCCCC=C12,.,.,1.9,.,.,.
COc1cccc([C@@H]2CC=C(C(=O)O)[C@H](c3cccc(Cl)c3)N2S(=O)(=O)c2ccc(C)cc2)c1,-4.4,2.6,26.8,-21.3,21.2,1.1
COC(=O)[C@H](C(C)C)N1Cc2nnn(CC3CCCCC3)c2-c2ccccc2S1(=O)=O,.,.,3.7,.,.,.
Cc1nn(-c2ccccc2)c2sc(C(=O)NC3CCCc4ccccc43)cc12 (stereo not drawn),.,.,-12.2,.,.,.
CCC(C(=O)c1ccc2ncccc2c1)c1ccccc1 (stereo not drawn),9.6,1.5,-14.3,-9.9,25.3*,9.7
Cc1ccc(NS(=O)(=O)c2ccc3c(c2)oc(=O)n3C)cc1,3.3,.,3.0,-2.0,8.7,-1.9
Cc1ccccc1Nc1nc(N)nc(COC(=O)CCNS(=O)(=O)c2ccccc2)n1,-1.6,27.9*,-13.0,-10.9,2.6,4.5
O=C(CSc1ccccc1)NC(=O)NCc1ccccc1,1.8,5.7,-0.1,-5.4,32.0*,4.8
O=C(COc1coc(CN2CCc3ccccc3C2)cc1=O)Nc1cccc(F)c1,5.1,30.1*,-4.0,-2.1,2.4,18.8
COc1ccc(NC(=O)COC(=O)c2ccc3c(c2)OCCO3)cc1,.,.,-0.3,-0.2,.,.
O=C(NCCc1ccc(Cl)cc1)c1ccc2ccccc2n1,1.5,7.7,-8.5,-30.6,25.1*,7.6
CN1CC=C2C(C#N)=C(N)C(C#N)(C#N)[C@H](c3ccoc3)[C@H]2C1,20.4,32.0*,.,24.2,13.6,28.4
COC[C@@H]1CCCN1c1cccc2c1S(=O)(=O)N(C1CC1)CC[C@@H](C)O2,.,.,-5.8,.,.,.
COC(=O)[C@]12C[C@H](CC(=O)N3CCC(c4ccccc4)CC3)C(=O)N(Cc3ccc(Cl)cc3Cl)C1=C[C@H](C(C)C)O[C@@H]2C1CC1,.,.,-2.5,.,.,.
